The values that follow come from PMC10979060 (Heliyon, 2024).

Where two headings read alike, the source gives them in different places. No end group written: not given here.

The subject of assay [1] is ACE. To be noted: cited from earlier work.
Assay [2] concerns ACE. The assay can be described thus: ACE-inhibitory kinetics. Type of assay: biochemical. The gist of the method: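 Reciprocal velocity was plotted against reciprocal HHL concentration (Lineweaver–Burk). Vmax came from the Y-axis intercept and Km from the X-axis intercept. The inhibition mode was assigned from the plot pattern. Runs were in triplicate.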

Consider Val-Lys-Pro, for which the half-inhibitory concentration (IC50) (commonly the concentration needed to halve the response being measured) in assay [1] (peptide from freshwater clam, ref [39]) is 3.7 µM.

On to KKCHFWPFPW [KKCHFWPFPW], for which the inhibition mode result in assay [2] (Lineweaver–Burk, HHL 0.5, 1, 2 mM, peptide 0, 17.63, 35.26, 70.52, 105.78, 141.04, 176.3 μM, triplicate) is on record as “competitive inhibition”. Moreover, the Km values entry in assay [2] (Lineweaver–Burk, HHL 0.5, 1, 2 mM, peptide added vs control, triplicate) is given as “higher than that of the control”. The “inhibitor class (substrate-type, prodrug-type or true inhibitor)” value in assay [2] (according to the Lineweaver–Burk plot) is reported as “true inhibitor”.

For Tyr-Arg-Pro-Tyr, the IC50 in assay [1] (peptide from bonito, ref [37]) was 320 µM.

With MEGAQEAQGD, the IC50 in assay [1] (peptide from sea cucumber, ref [38]) is 4.5 µM.
